Activity calls are given as the source filed them. No cut-off for these calls is given here.
Assays:
Mus musculus [1] = assay: AUC in BALB/C mouse at 10 mg/kg, po or 2 mg/kg, iv by LC-MS/MS method; format: ADME, organism-based, Plasma; details: in vivo
Procedure, shortened: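 Female-unspecified BALB/C nude mice (15−20 g, N = 16 per arm); iv bolus 2 mg/kg in 5% DMSO/40% PEG400/55% saline and/or oral gavage 10 mg/kg as 0.445% microcrystalline cellulose microsuspension. Blood sampled at nine (iv) or eight (po) time points into sodium heparin tubes; plasma by LC-MS/MS; noncompartmental analysis.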

[2] = Antitumor activity against treatment responding human hepatocellular carcinoma patient tumor xenografted in BALB/C mouse assessed as tumor growth inhibition at 100 mg/kg, po administered every other day for 4 weeks; format: functional; details: 672 h, read-out: TGI
Procedure, shortened: (§1)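 Tumor fragments (3×3×3 mm3) from HCC patients implanted subcutaneously in right flank of female BALB/c nu/nu mice (6−7 weeks). At about 200 (150−250) mm3, randomized (n = 10 per arm); Q2D PO 100 mpk in 15% Kleptose pH 4.5 tartaric buffer, about four weeks; caliper tumor volume three times weekly.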

SGC-7901 [3] = format: functional, Homo sapiens
BEL-7404 [4] = assay: Antitumor activity against human BEL-7404 cells xenografted in BALB/C mouse assessed as tumor growth inhibition at 50 mg/kg, po qd for 4 weeks; details: BEL-7404, po, 672 h, read-out: TGI
BEL-7404 [5] = assay: Antitumor activity against human BEL-7404 cells xenografted in BALB/C mouse assessed as tumor growth inhibition at 100 mg/kg, po administered every other day for 4 weeks; details: BEL-7404, po, 672 h, read-out: TGI
SMMC-7721 = assay: Induction of apoptosis in human SMMC-7721 cells assessed as late apoptotic cell level at 5 uM incubated for 48 hrs by FITC/Annexin V staining based flow cytometry (reference value: 6.08%)
[6] = Volume of distribution at steady state in BALB/C mouse at 10 mg/kg, po or 2 mg/kg, iv by LC-MS/MS method; format: ADME, organism-based; parameters: unit not given here; details: in vivo, read-out: Vdss
Procedure, shortened: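 Single-dose PK: iv bolus 2 mg/kg in 5% DMSO/40% PEG400/55% saline and/or oral gavage 10 mg/kg as 0.445% microcrystalline cellulose microsuspension; BALB/C nude mice (15−20 g, N = 16 per arm) or male Sprague−Dawley rats (250 ± 20 g, N = 3). Blood at eight (po) or nine (iv) time points into sodium heparin, plasma by LC-MS/MS, noncompartmental analysis.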

[7] = Clearance in mouse liver microsomes at 1 uM incubated for 10 mins by LC-MS/MS method; format: ADME, Microsome
Procedure, shortened: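 Liver microsomes (human or mouse, 0.5 mg/mL) in 100 mM potassium phosphate pH 7.4 with 1 μM compound, prewarmed 10 min at 37 °C, started with NADPH (10 mM); stopped at 0, 3, 6, 9, 15, 30 min with ice-cold methanol containing tolbutamide internal standard; LC-MS/MS. Hepatic clearance (mL/min/kg) calculated from intrinsic clearance.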

Mus musculus [8] = assay: Reactivation of SPINT2 gene expression in treatment responding human hepatocellular carcinoma patient tumor xenografted in BALB/C mouse at 100 mg/kg, po administered every other day for 4 weeks; format: functional, organism-based; parameters: dose 100 mg/kg
Procedure, shortened: (§2)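 Patient HCC tumor fragments (3 × 3 × 3 mm3) implanted subcutaneously in female BALB/c nu/nu mice; at ~200 (150−250) mm3 dosed orally Q2D 100 mpk in 15% Kleptose pH 4.5 tartaric buffer for about four weeks. Tumor RNA (TRIzol, DNase I) run on 22-gene qRT-PCR array, normalized to GAPDH/β-glucuronidase by ΔCt, fold change versus day 0.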

Mus musculus [9] = assay: Inhibition of Class 1 histone deacetylase in treatment non-responding human hepatocellular carcinoma patient tumor xenografted in BALB/C mouse assessed as induction of histone H3 acetylation at 100 mg/kg, po administered every other day for 4 weeks by immunohistochemistry; format: functional, organism-based; parameters: dose 100 mg/kg
Procedure, shortened: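 Patient-derived HCC xenografts in female nude mice given 100 mpk Q2D PO (15% Kleptose, pH 4.5 tartaric buffer); single dose on last day, tumors harvested 0 to 24 h post-dose. Paraffin sections, citrate pH 6.0 antigen retrieval, anti-Ac-H3 (Lys9) 1:200 overnight 4 °C, HRP/DAB; scored 0−3 independently by two pathologists.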

Homo sapiens = assay: Antitumor activity against treatment non-responding human hepatocellular carcinoma patient tumor xenografted in BALB/C mouse assessed as tumor growth inhibition at 100 mg/kg, po administered every other day for 4 weeks; format: functional, organism-based; parameters: dose 100 mg/kg; procedure, shortened: as §1
Mus musculus [10] = assay: Down-regulation of WNT5A gene expression in human hepatocellular carcinoma patient tumor xenografted in BALB/C mouse at 100 mg/kg, po administered every other day for 4 weeks by […]; format: functional, organism-based; parameters: dose 100 mg/kg
Procedure, shortened: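 Patient-derived HCC xenografts dosed 100 mpk Q2D PO; tumor total RNA (TRIzol, DNase I treated, column-purified) run on a customized 22-gene qRT-PCR array; ΔCt against mean of GAPDH and β-glucuronidase, fold-change relative to day 0 (pre-treatment).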

Mus musculus [11] = assay: Up-regulation of CDKN1A gene expression in human hepatocellular carcinoma patient tumor xenografted in BALB/C mouse at 100 mg/kg, po administered every other day for 4 weeks by […]; format: functional, organism-based; parameters: dose 100 mg/kg; procedure, shortened: as §2
Mus musculus [12] = assay: Up-regulation of PYCARD gene expression in human hepatocellular carcinoma patient tumor xenografted in BALB/C mouse at 100 mg/kg, po administered every other day for 4 weeks by […]; format: functional, organism-based; parameters: dose 100 mg/kg; procedure, shortened: as §2
Mus musculus [13] = assay: Up-regulation of TIMP3 gene expression in human hepatocellular carcinoma patient tumor xenografted in BALB/C mouse at 100 mg/kg, po administered every other day for 4 weeks by […]; format: functional, organism-based; parameters: dose 100 mg/kg; procedure, shortened: as §2
Mus musculus [14] = assay: Up-regulation of FN1 gene expression in human hepatocellular carcinoma patient tumor xenografted in BALB/C mouse at 100 mg/kg, po administered every other day for 4 weeks by […]; format: functional, organism-based; parameters: dose 100 mg/kg; procedure, shortened: as §2
Mus musculus [15] = assay: Up-regulation of CDKN2B gene expression in human hepatocellular carcinoma patient tumor xenografted in BALB/C mouse at 100 mg/kg, po administered every other day for 4 weeks by […]; format: functional, organism-based; parameters: dose 100 mg/kg; procedure, shortened: as §2
Mus musculus [16] = assay: Up-regulation of CCND2 gene expression in human hepatocellular carcinoma patient tumor xenografted in BALB/C mouse at 100 mg/kg, po administered every other day for 4 weeks by […]; format: functional, organism-based; parameters: dose 100 mg/kg; procedure, shortened: as §2
SGC-7901 [17] = assay: Induction of cell cycle arrest in human SGC7901 cells assessed as reduction in accumulation at S phase incubated for 24 hrs by flow cytometry; format: functional, cell-based
Procedure, shortened: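 SGC-7901 cells (1 × 10^5, about 50% confluent) treated 24 h with a concentration series; fixed in chilled 70% ethanol 1 h at 4 °C, stained 1 h at room temperature with propidium iodide (50 μg/mL) plus RNase A and 0.05% Triton X-100; analysed by flow cytometry.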

Mus musculus [18] = assay: Inhibition of Class 1 histone deacetylase in human Bel7404 cells xenografted BALB/C mouse assessed as induction of histone H3 acetylation at 50 mg/kg, po qd for 4 weeks by Western blot method; details: Bel-7404

## CN1C[C@H](C(=O)Nc2ccc(Cl)cc2)[C@@H](c2ccc(/C=C/C(=O)Nc3ccccc3N)cc2)C1 [listing 1 of 2 here]
Mus musculus [1]
  AUC: 6316 ng·h/mL
[2]
  inhibition in vivo at 100 mg/kg: 50%
SGC-7901 [3]
  GI90: 1.4 µM
BEL-7404 [4]
  inhibition in vivo at 50 mg/kg: > 60%
BEL-7404 [5]
  inhibition in vivo at 100 mg/kg: > 60%
SMMC-7721
  Activity: 36.17%

## CN1C[C@H](C(=O)Nc2ccc(Cl)cc2)[C@@H](c2ccc(/C=C/C(=O)Nc3ccccc3N)cc2F)C1 (racemic)
[6]
  Vd: 3
[7]
  CLhep predicted at 1 µM: 36 mL/min/kg

## CN1C[C@H](C(=O)Nc2ccc(Cl)cc2)[C@@H](c2ccc(/C=C/C(=O)Nc3ccccc3N)cc2)C1 [listing 2 of 2 here]
Mus musculus [8]
  Activity: Active
Mus musculus [9]
  inhibition: inactive
Homo sapiens
  TGI: inactive
Mus musculus [10]
  Activity: Active
Mus musculus [11]
  Activity: Active
Mus musculus [12]
  Activity: inactive
Mus musculus [13]
  Activity: Active
Mus musculus [14]
  Activity: Active
Mus musculus [15]
  Activity: Active
Mus musculus [16]
  Activity: Active
SGC-7901 [17]
  Activity: Dose-dependent effect
Mus musculus [18]
  inhibition: Active
